Results gathered from unrelated publications.
Protocols differ between the studies behind these lines.
SLC6A4: Sodium-dependent serotonin transporter (SLC6A4, Homo sapiens, UniProt P31645)
GRK7: Rhodopsin kinase GRK7 (GRK7, Homo sapiens, UniProt Q8WTQ7)
rep main protease: Replicase polyprotein 1ab, main protease (rep, Porcine epidemic diarrhea virus, UniProt P0C6Y4)

SMILES	target	test	setting	endpoint	value
CSc1nc(NCCC2CC2)c2ncn([C@H]3[C@H](O)[C@H](O)[C@@H]4C[C@@H]43)c2n1	SLC6A4	ligand displacement, radioligand	10 µM	inhibition	17%
CN1CCc2cccc3c2[C@H]1Cc1ccc(O)c(O)c1-3	D(1A) dopamine receptor (DRD1, Homo sapiens, UniProt P21728)	cAMP, agonist	–	Emax	~100%
O[C@@H]1[C@H](O)[C@@H]2C[C@@H]2[C@H]1n1cnc2c(NCCC3CC3)ncnc21	SLC6A4	ligand displacement, radioligand	10 µM, cell membranes	inhibition	14%
CCCCC(=O)Nc1ccc(-c2ccc3ncn(CCC)c(=O)c3c2)cn1	GRK7	binding, competition with immobilised ligand	0.5 µM	remaining binding	93%
CCOC(=O)[C@@]12C[C@@H]1[C@@H](n1cnc3c(NCCCCCc4ccccc4)nc(I)nc31)[C@H](O)[C@@H]2O	SLC6A4	ligand displacement, radioligand	10 µM	inhibition	48%
O=C(O)c1cccc(-c2noc(-c3ccccc3F)n2)c1	Flavin reductase (NADPH) (BLVRB, Homo sapiens, UniProt P30043)	binding, SPR	–	kon	3060 M⁻¹ s⁻¹
Cc1cc(O)c(-c2ccc([C@@H](C)CN(C)C)cc2)c2c1[nH]c(=O)c1sccc12	Mitogen-activated protein kinase kinase kinase 20 (MAP3K20, Homo sapiens, UniProt Q9NYL2)	enzyme activity, inhibitor	0.1 µM	inhibition	-2.95%
COc1ccc(C(=O)NCc2cc(O)c(O)c(Br)c2)cc1OC	rep main protease	enzyme activity, inhibitor, FRET	10 µM	inhibition	74.7%
CCOC(=O)[C@@]12C[C@@H]1[C@@H](n1ccc3c(NCCCCc4ccccc4)nc(C#Cc4ccccc4)nc31)[C@H](O)[C@@H]2O	SLC6A4	ligand displacement, radioligand	10 µM	inhibition	9%
O=C(NCc1cc(O)c(O)c(Br)c1)c1ccc2ccccc2n1	rep main protease	enzyme activity, inhibitor, FRET	10 µM	inhibition	62.4%
CCOC(=O)[C@@]12C[C@@H]1[C@@H](n1cnc3c(NCCCCCc4ccccc4)nc(C#Cc4ccccc4)nc31)[C@H](O)[C@@H]2O	SLC6A4	ligand displacement, radioligand	10 µM, cell membranes	inhibition	27%
COc1cc(CNC(=O)c2ccc(N(C)C)cc2)cc(Br)c1OC	rep main protease	enzyme activity, inhibitor, FRET	10 µM	inhibition	32.3%
COc1cc(-c2cc(C(C)=O)n3ccccc23)cc(OC)c1Cn1ccnc1	Bromodomain adjacent to zinc finger domain protein 2B, bromodomain (BAZ2B, Homo sapiens, UniProt Q9UIF8)	thermal stability, DSF	–	ΔTm	1.6 °C
COc1cc(CNC(=O)c2ccc3ccccc3n2)cc(Br)c1OC	rep main protease	enzyme activity, inhibitor, FRET	10 µM	inhibition	85.2%
C1=C/COCc2cc(ccc2OCCN2CCCC2)Nc2nccc(n2)-c2cccc(c2)COC/1	GRK7	binding	0.1 µM	remaining binding	86%
O=C(NCc1cc(O)c(O)c(Br)c1)c1ccc2ccccc2c1	Replicase polyprotein 1ab, papain-like protease (rep, Porcine epidemic diarrhea virus, UniProt P0C6Y4)	enzyme activity, inhibitor, FRET	10 µM	inhibition	19.4%
CCN1/C(=C/C(C)=O)Sc2ccc(F)cc21	SLC6A4	ligand displacement, radioligand	10 µM	inhibition	2.03%
O=C(NCc1cc(O)c(O)c(Br)c1)c1cccc(Br)c1	rep main protease	enzyme activity, inhibitor, FRET	10 µM	inhibition	98.4%
CCOC(=O)[C@@]12C[C@@H]1[C@@H](n1cnc3c(NCc4cccc(Cl)c4)nc(C#Cc4ccc(Cl)s4)nc31)[C@H](O)[C@@H]2O	SLC6A4	ligand displacement, radioligand	10 µM	inhibition	13%
